Reference: article PMC5045800 (Journal of chromatography. B, Analytical technologies in …, 2016)

How the values were obtained:
[1] = Stability of oncrasins in rat plasma; assay type: in vitro ADME; conditions: for Stability after 2 h at room temperature: bench-top, 2 h (data not shown); for Three freeze-thaw cycles stability, percent of nominal concentration: freeze −80°C / thaw RT; for Three freeze-thaw cycles stability, percent of nominal concentration / Long term -80°C (14 days) stability, percent of nominal concentration / Short-term (1h) stability, percent of nominal concentration: n=3, mean ± SD; for Short-term (1h) stability, percent of nominal concentration: room temperature bench-top 1 h
Method in brief: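 Blank rat plasma was spiked at low and high QC levels, three replicates per level, then measured by LC-MS/MS against freshly prepared samples at the same concentrations. Results are percent of nominal. Short-term bench-top: room temperature for 1, 2 and 3 h. Freeze-thaw: three cycles of −80°C freezing and room-temperature thawing. Long-term: 14 days of storage.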

[2] = Stability of processed sample; assay type: in vitro ADME, rat; conditions: plasma extracts; for Deviation from nominal concentration after 24 h in the auto-sampler: 24 h at 15°C (data not shown); for Auto-sampler at 15°C (1h) stability, percent of nominal concentration: n=3, mean ± SD
Method in brief: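 Spiked rat plasma (50 μL) was mixed with 100 μL acetonitrile internal-standard working solution (125 ng/mL) and centrifuged at 20,800 x g for 5 min at 4°C. The supernatant extracts were held in the auto-sampler at 15°C for 1 h and 24 h. They were then compared with freshly obtained extracts at low and high QC levels in triplicate, by LC-MS/MS.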

[3] = Pharmacokinetic study in rats after intravenous oncrasin-266 formulation; assay type: in vivo, Sprague-Dawley rats; conditions: mean ± SD, n=5; for AUC / Cmax: rat plasma; for Cl / Vd / t1/2: rat
Method in brief: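 Male adult Sprague-Dawley rats received the prodrug formulation IV through a jugular vein cannula at 10, 25 or 50 mg/kg (n=5 per dose). Blood (200 μL) was drawn predose and at 0.0167 to 48 h into heparinized tubes. Plasma was spun at 20,800 x g for 3 min and kept at −80°C. Urine was collected over 0–24 h. Analytes were quantified by validated LC-MS/MS. Each rat's profile was analysed noncompartmentally.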

[4] = analyte after I.V. oncrasin-266 formulation 10 mg/kg
[5] = analyte after I.V. oncrasin-266 formulation 25 mg/kg
[6] = analyte after I.V. oncrasin-266 formulation 50 mg/kg

SMILES	Stability after 2 h at room temperature [1]	Deviation from nominal concentration after 24 h in the auto-sampler [2]	AUC [3, 4]	Cmax [3, 4]	AUC [3, 5]	Cmax [3, 5]	AUC [3, 6]	Cmax [3, 6]	Cl [3, 4]	Vd [3, 4]	t1/2 [3, 4]	Cl [3, 5]	Vd [3, 5]	t1/2 [3, 5]	Cl [3, 6]	Vd [3, 6]	t1/2 [3, 6]	also measured
O=Cc1cn(Cc2cccc(Cl)c2)c2ccccc12 [NSC-741908]	remained stable	≤ 15%	0.50 ± 0.42 µg·h/mL	1.56 ± 1.55 µg/mL	0.11 ± 0.03 µg·h/mL	0.33 ± 0.12 µg/mL	0.68 ± 0.42 µg·h/mL	2.14 ± 1.73 µg/mL	75.73 ± 86.14 L/kg	47.04 ± 33.52 L/kg	1.19 ± 0.93 h	254.62 ± 108.12 L/kg	443.15 ± 71.91 L/kg	1.31 ± 0.39 h	103.60 ± 67.32 L/kg	137.64 ± 33.49 L/kg	1.16 ± 0.52 h	Three freeze-thaw cycles stability, percent of nominal concentration ([1]; nominal 1 ng/mL): 110.20 ± 6.79%; Three freeze-thaw cycles stability, percent of nominal concentration ([1]; nominal 100 ng/mL): 95.15 ± 4.53%; Long term -80°C (14 days) stability, percent of nominal concentration ([1]; nominal 1 ng/mL): 112.67 ± 2.45%; Long term -80°C (14 days) stability, percent of nominal concentration ([1]; nominal 100 ng/mL): 93.46 ± 5.62%; Short-term (1h) stability, percent of nominal concentration ([1]; nominal 1 ng/mL): 101.00 ± 12.58%; Short-term (1h) stability, percent of nominal concentration ([1]; nominal 100 ng/mL): 99.21 ± 5.62%; Auto-sampler at 15°C (1h) stability, percent of nominal concentration ([2]; nominal 1 ng/mL): 113.44 ± 6.90%; Auto-sampler at 15°C (1h) stability, percent of nominal concentration ([2]; nominal 100 ng/mL): 100.25 ± 2.67%
OCc1cn(Cc2cccc(Cl)c2)c2ccccc12 [Oncrasin-72]	remained stable	≤ 15%	2.22 ± 0.33 µg·h/mL	15.55 ± 5.33 µg/mL	7.15 ± 1.96 µg·h/mL	52.44 ± 16.75 µg/mL	23.70 ± 7.95 µg·h/mL	54.79 ± 30.6 µg/mL	4.56 ± 0.7 L/kg	45.06 ± 16.70 L/kg	7.01 ± 2.81 h	3.62 ± 0.77 L/kg	42.55 ± 24.3 L/kg	7.74 ± 3.95 h	2.30 ± 0.74 L/kg	27.78 ± 10.36 L/kg	8.28 ± 1.34 h	Three freeze-thaw cycles stability, percent of nominal concentration ([1]; nominal 2 ng/mL): 97.53 ± 5.94%; Three freeze-thaw cycles stability, percent of nominal concentration ([1]; nominal 200 ng/mL): 101.23 ± 10.03%; Long term -80°C (14 days) stability, percent of nominal concentration ([1]; nominal 2 ng/mL): 95.02 ± 8.54%; Long term -80°C (14 days) stability, percent of nominal concentration ([1]; nominal 200 ng/mL): 89.14 ± 0.49%; Short-term (1h) stability, percent of nominal concentration ([1]; nominal 2 ng/mL): 94.87 ± 5.31%; Short-term (1h) stability, percent of nominal concentration ([1]; nominal 200 ng/mL): 110.55 ± 3.0%; Auto-sampler at 15°C (1h) stability, percent of nominal concentration ([2]; nominal 2 ng/mL): 94.90 ± 2.54%; Auto-sampler at 15°C (1h) stability, percent of nominal concentration ([2]; nominal 200 ng/mL): 98.05 ± 6.15%
